Neddylation inh = inhibitors of human cullin neddylation. P61081+Q13564. TR-FRET cullin neddylation, biochemical. calls only at 25 µM. hit rate 0.58% among 360,000. AID 651699; in the data active = inhibition above about 36%
NR2E3 ag-1 = agonists of human NR2E3 nuclear receptor. Q9Y5X4. CHO-S Gal4-NCOR/VP16-NR2E3 two-hybrid, luciferase. inhibition of corepressor binding, % at 3.98 µM. hit rate 0.35% among 360,000;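 active = inhibition above the mean of all tested compounds plus 3 SD, cut at about 70% in these data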;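 note: 0% = DMSO with NR2E3 transfected cells and 100% = cells lacking NR2E3 construct; higher means lower luciferase signal from less NR2E3 corepressor binding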
NR2E3 ag-2 = NR2E3 (human) agonism. inhibition of corepressor binding, % at 4.78 µM. AID 2300. hit rate 0.12% among 320,000. Q9Y5X4. GST-NR2E3/biotin-RetCOR TR-FRET, 1536-well;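 active = percent inhibition above the cutoff of mean plus 3 SD of all tested compounds, set per screening campaign, cut at about 20% in these data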;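 note: 0% = DMSO wells and 100% = biotin wells as full block of FRET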
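Material: NR2E3–RetCOR corepressor complex | Quantity: 1.35 nM GST-tagged NR2E3 final | Schedule: 5 h at 4 °C | Replication: Singlicate compound wells | Reagent: RetCOR corepressor, biotinylated, 7 nM | Controls: Biotin wells as high control, 0.6% DMSO wells as low control | Signal: TR-FRET, Eu(K)-anti-GST donor, streptavidin-D2 acceptor, ex 340, em 617/671 nm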
PG9 Ab binder = small molecules binding HIV-1 gp120 antibody PG9; TR-FRET gp120-PG9 antibody binding; inhibition, % at 6.7 µM; hit rate 0.43% among 360,000; AID 624416; in the data active = inhibition above about 8.5%
Rev-erbA mod = modulates human Rev-erb alpha binding to DNA | Rev-erbα–FITC-DNA binding, fluorescence polarization, 90 min | hit rate 0.79% among 370,000 | P20393 | AID 1259318 | activity, % at 10 µM;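 active = activity above about 14%, limit read from the data; passing the limit was not always enough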;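 note: 0% = DMSO wells with 35 nM protein and 100% = DMSO wells with 750 nM protein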
Target sequence (P20393 whole entry, looked up): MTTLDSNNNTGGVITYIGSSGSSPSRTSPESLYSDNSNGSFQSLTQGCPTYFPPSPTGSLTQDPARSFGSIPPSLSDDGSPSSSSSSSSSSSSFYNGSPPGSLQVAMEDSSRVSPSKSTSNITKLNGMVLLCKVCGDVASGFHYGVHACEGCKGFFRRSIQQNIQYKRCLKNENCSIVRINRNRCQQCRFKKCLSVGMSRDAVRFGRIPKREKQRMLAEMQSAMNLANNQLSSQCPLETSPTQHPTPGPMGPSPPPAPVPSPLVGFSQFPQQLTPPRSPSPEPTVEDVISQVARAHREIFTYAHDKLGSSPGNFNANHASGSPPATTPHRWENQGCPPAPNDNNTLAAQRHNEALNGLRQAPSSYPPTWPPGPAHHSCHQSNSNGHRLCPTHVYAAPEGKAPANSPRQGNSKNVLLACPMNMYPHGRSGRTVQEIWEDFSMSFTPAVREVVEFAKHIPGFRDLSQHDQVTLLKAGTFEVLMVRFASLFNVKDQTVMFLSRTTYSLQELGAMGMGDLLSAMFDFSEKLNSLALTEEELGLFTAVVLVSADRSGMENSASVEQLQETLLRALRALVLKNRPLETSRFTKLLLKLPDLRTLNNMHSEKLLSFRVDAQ
Rev-erbA confirm = confirmation of modulators of human Rev-erb alpha DNA binding. shares compounds with Rev-erbA mod. Rev-erb alpha FITC-DNA binding, fluorescence polarization, 90 min. activation, % at 25 µM. hit rate 61% among 3,000. AID 1259319;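 active = activation at or above a set limit, or at least 3 SD above the negative control mean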;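 note: 0% = 35 nM protein with DMSO and 100% = 750 nM protein high control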
RORg DNA counter = affects RORgamma DNA binding in a Rev-erb alpha counter-screen. shares compounds with Rev-erbA mod. purified RORgamma protein-FITC-DNA binding, fluorescence polarization. IC50, µM. hit rate 8% among 910. AID 1259320;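 active = Compounds whose fitted half-maximal concentration for disrupting protein-DNA binding is below 10 micromolar; the record names Rev-erb in its text, so the target is in doubt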
Starred values were filed as active, the others as inactive; i = inactive; nt = not tested or not shown; ! = not active in a repeat. Shown are actives, neighbours in structure and some others; about 2% of the full set was active somewhere.

SMILES	Neddylation inh	NR2E3 ag-1	NR2E3 ag-2	PG9 Ab binder	Rev-erbA mod	Rev-erbA confirm	others
O=C(N/N=C/c1ccc2c(c1)OCO2)C(=O)Nc1ccccc1Cl	i	5	nt	1	-4	nt
CCOC(=O)C1CCN(C(=O)c2cn(CCOC)c(=O)c3c2c2ccccc2n3C)CC1	i	-30	1	2	5	nt
CC(=O)c1sc(NC(=O)c2ccccc2F)nc1-c1ccccc1	i	-111	9	2	17*	11
CCC(C(=O)Nc1nnc(-c2ccco2)s1)c1ccccc1 (stereo not given)	i	-6	-1	1	15*	5
CN(CCCN1CCCCC1)C(=O)c1cc(COc2ccc(F)cc2F)on1	i	-30	1	0	0	nt
CCc1noc(C)c1C(=O)Nc1nc(-c2ccc(Cl)cc2Cl)c(C)s1	i	-1	-4	4	32*	25*
CCC(=O)N=c1sc2c(OC)ccc(OC)c2n1C	i	-27	3	0	47*	30*	RORg DNA counter=>40
CCc1cc2cc3c(cc2nc1SCC(=O)Nc1nccs1)OCO3	i	-19	2	14*	225*	123*	RORg DNA counter=>40
CCN(CC)S(=O)(=O)c1cccc(C(=O)Nc2cc3oc4ccccc4c3cc2OC)c1	i	5	0	2	3	nt
COc1ccc(C2=NN(C(=O)COc3ncnc4ccccc34)C(c3ccco3)C2)cc1 (stereo not given)	i	27	1	-1	31*	6
Cc1ccc2c3c(c(SCC(=O)Nc4nonc4C)nc2c1)CCCC3	i	-12	0	0	26*	39*	RORg DNA counter=>40
COc1cccc(-c2nc(CS(=O)(=O)CC(=O)NCCCc3ccccc3)c(C)o2)c1	i	14	-1	4	60*	37*	RORg DNA counter=>40
O=C(c1ccc2c(=O)n(Cc3ccccc3Cl)c(=S)[nH]c2c1)N1CCOCC1	i	5	1	-1	32*	27*
NC(=O)c1cccc(-c2coc3c(C(=O)NC4CCCCC4)cccc23)c1	i	25	nt	-1	4	nt
Cc1ccnc(N2CCC(C(=O)Nc3ccc(Oc4ccccc4)cc3)CC2)n1	i	11	0	1	24*	-2
Cc1nn(Cc2ccc(Cl)cc2)c(C)c1NC(=O)CSc1nc2c(c(C(F)(F)F)n1)CCc1ccccc1-2	i	-26	0	0	32*	25*
CCn1ccnc1[C@@H]1C[C@H]2CN(Cc3ccccc3OC)C(=O)[C@]23CCCN13	i	-16	0	0	25*	1
CCOC(=O)C1CCN(c2c(-c3ccccc3)c3cc(Cl)ccc3[nH]c2=O)CC1	i	27	-3	-1	37*	8
CC(=O)NN1C(=O)/C(=C\c2ccc(O)cc2)SC1=S	i	19	-5	-6	20*	19*
O=C(NCc1ccco1)c1ccc(Cn2c(=O)c3ccccc3n(Cc3cccc(Cl)c3)c2=O)cc1	i	1	0	3	1	nt
COc1ccc(-c2nc3ccc(C(=O)NCC(OC)OC)cc3nc2-c2ccc(OC)cc2)cc1	i	-13	0	0	4	nt
Cc1cccn2c(=O)c3cc(C(=O)N4c5ccccc5CC4C)n(C)c3nc12 (stereo not given)	nt	-17	-1	2	11	nt
NS(=O)(=O)c1ccc2nc(NC(=O)c3ccc4ncsc4c3)sc2c1	i	-14	-1	nt	nt	nt
COc1cc(-n2c(C)nc3cc(C(=O)N4CC(C)CC(C)C4)ccc32)cc(OC)c1OC (stereo not given)	nt	nt	nt	nt	-1	nt
O=C(CCn1cnc2ccccc21)N/N=C/c1ccc(O)cc1	i	-24	3	1	-2	nt
SMILES	Neddylation inh	NR2E3 ag-1	NR2E3 ag-2	PG9 Ab binder	Rev-erbA mod	Rev-erbA confirm	others
Cc1csc2nc(NC(=O)c3ccccc3)sc(=O)c12	i	-1	-6	0	24*	16
O=C(Nc1ccc2oc(-c3ccccc3F)nc2c1)c1ccc2c(c1)OCCO2	nt	-41	2	-1	15*	12
CCn1nc(NC(=O)CC(C)C)c2cc3cccc(C)c3nc21	i	6	-5	1	24*	-2
Cc1c(C)c2cc(Cl)c(OCC(=O)Nc3ccccn3)cc2oc1=O	i	-34	nt	1	-2	nt
C[C@@H]1OCN(C)[C@H]2C[C@H]3c4[nH]c5cccc(-c6cccc(F)c6)c5c4CCN3C(=O)[C@@H]12	nt	nt	nt	nt	1	nt
COc1ccc(-c2ccc(-c3noc(-c4cccc(OC)c4)n3)c(OC)n2)cc1	i	-3	0	-1	52*	0
COC(=O)[C@]12C[C@H](CC(=O)N3CCCC3)C(=O)N(Cc3ccc4c(c3)OCO4)C1=C[C@H](C(C)(C)C)O[C@@H]2C	nt	nt	nt	-1	2	nt
COC(=O)c1cn(NC(=O)Cc2ccc(OC)c(OC)c2)c(=O)c2ccccc12	i	19	-1	1	12*	0
CCC(c1ccc(O)cc1)C(CC)c1ccc(O)cc1 (stereo not given)	i	4	0	0	34*!	41*	RORg DNA counter=>40
Cc1cc(N2CCN(c3ccccc3)CC2)nc(-c2ccccc2O)n1	i	-24	2	2	-4	nt
COC(=O)c1cc2c(=O)c3ccccc3oc2nc1C	i	-99	nt	1	-3	nt
COc1ccccc1CCC(=O)Nc1ccc(S(=O)(=O)Nc2ncccn2)cc1	i	14	nt	0	-7	nt
CC(=O)Nc1ccc(NC(=O)CSc2nc3ccccc3nc2N2CCC(C)CC2)cc1	i	-38	-2	-2	45*	21*
O=C(NC1CCCCN(Cc2ccc(OC(F)(F)F)cc2)C1=O)c1ccc2ccccc2c1 (stereo not given)	nt	nt	nt	nt	-3	nt
COC(=O)[C@]12C[C@H](CC(=O)N3CCC(c4ccccc4)CC3)C(=O)N(CCc3ccc(OC)c(OC)c3)C1=C[C@H](C(C)(C)C)O[C@@H]2C	nt	nt	nt	-3	11	nt
COC(=O)[C@@]12CCCCN1[C@H](c1ccc(-c3cc(C(C)=O)cs3)cc1)[C@H]1C(=O)N(C)C(=O)[C@H]12	i	-5	3	1	30*	22*
CCOc1ccc2nc(SCC#N)c(C#N)cc2c1	i	-27	1	-6	39*	24*
C=C(C)COc1ccc(C2NC(=O)c3ccccc3O2)cc1OCC (stereo not given)	i	-53	nt	-2	-2	nt
CCSc1nnc(NC(=O)CSc2nc3c(cc2C#N)CCCC3)s1	i	-100	-1	0	34*	19*
N#C/C(=C/C1=C(N2CCOCC2)C(=C/c2ccc(Cl)cc2)/CC1)C(=O)Nc1ccccc1F	i	8	nt	-1	27*	5

High-throughput results: PubChem BioAssay, several laboratories
